Measured values: ChEMBL document CHEMBL4152234, “Aminobenzothiazole derivatives stabilize the thermolabile p53 cancer mutant Y220C and show anticancer activity in p53-Y220C cell lines” (Eur J Med Chem, 2018)

Assays:
Type in all cases: cell-based
[1] = system: Cellular tumor antigen p53 (Homo sapiens), P04637 [Y220C]; assay: Activation of p53 Y220C mutant in human NUGC3 cells assessed as change in MLH1 mRNA level at 60 uM after 18 hrs by RT-PCR method relative to control
Summary of the method: (§1)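 p53 signalling qPCR array covering 84 p53 pathway genes. Cells were exposed for 18 h, and compound and control wells both held 0.5% DMSO. Total RNA was extracted and purified. Fold-changes were calculated by the ΔΔCt method against the untreated sample, with β2-microglobulin (B2M) as the housekeeping gene. Each cell line was run in two independent biological replicates.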

[2] = system: Cellular tumor antigen p53 (Homo sapiens), P04637 [Y220C]; assay: Activation of p53 Y220C mutant in human NUGC3 cells assessed as change in CCNG1 mRNA level at 60 uM after 18 hrs by RT-PCR method relative to control
Summary of the method: (§2)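 p53 signalling qPCR array covering 84 genes. Cells were exposed for 18 h, with 0.5% DMSO in both compound and control samples. Total RNA was extracted and purified. Fold-changes were calculated by ΔΔCt using β2-microglobulin (B2M) as the housekeeping gene. Two independent biological replicates were run per cell line.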

[3] = target: T1, Cellular tumor antigen p53 (Homo sapiens, UniProt P04637); assay: Activation of p53 in human NUGC4 cells assessed as change in MCL1 mRNA level at 60 uM after 18 hrs by RT-PCR method relative to control; conditions: read-out: FC
Summary of the method: (§3)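 p53 signaling qPCR array of 84 p53-pathway genes. Cells were treated in 6-well plates for 18 h with 0.5% DMSO in compound and control samples. Total RNA was extracted and fold-changes were obtained by the ΔΔCt method against untreated control, with β2-microglobulin (B2M) as housekeeping gene. Two independent biological replicates per cell line.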

[4] = system: Cellular tumor antigen p53 (Homo sapiens), P04637 [Y220C]; assay: Activation of p53 Y220C mutant in human NUGC3 cells assessed as change in CRADD mRNA level at 60 uM after 18 hrs by RT-PCR method relative to control; summary of the method: as §2
[5] = target: T1, Cellular tumor antigen p53; assay: Activation of p53 in human NUGC4 cells assessed as change in CDKN1A mRNA level at 60 uM after 18 hrs by RT-PCR method relative to control; conditions: read-out: FC; summary of the method: as §3
[6] = target: T1, Cellular tumor antigen p53; assay: Activation of p53 in human NUGC4 cells assessed as change in GADD45A mRNA level at 60 uM after 18 hrs by RT-PCR method relative to control; conditions: read-out: FC; summary of the method: as §3
[7] = target: T1, Cellular tumor antigen p53; assay: Activation of p53 in human NUGC4 cells assessed as change in S1AH1 mRNA level at 60 uM after 18 hrs by RT-PCR method relative to control; conditions: read-out: FC
[8] = target: T1, Cellular tumor antigen p53; assay: Activation of p53 in human NUGC4 cells assessed as change in PIDD1 mRNA level at 60 uM after 18 hrs by RT-PCR method relative to control; conditions: read-out: FC
[9] = system: Cellular tumor antigen p53 (Homo sapiens), P04637 [Y220C]; assay: Activation of p53 Y220C mutant in human NUGC3 cells assessed as change in TNFRSF10B mRNA level at 60 uM after 18 hrs by RT-PCR method relative to control; summary of the method: as §1
[10] = system: Cellular tumor antigen p53 (Homo sapiens), P04637 [Y220C]; assay: Activation of p53 Y220C mutant in human NUGC3 cells assessed as change in PTTG1 mRNA level at 60 uM after 18 hrs by RT-PCR method relative to control; summary of the method: as §1

SMILES: CCNC(=O)c1c(O)c(I)c(-n2cccc2)c2sc(N(CC)CC)nc12
- fold change (FC) [1]: 5.4
- fold change (FC) [2]: 1.2
- fold induction at 60 µM [3]: 0.8
- fold change (FC) [4]: 1.1
- fold induction at 60 µM [5]: 1.3
- fold induction at 60 µM [6]: 1.7
- fold induction at 60 µM [7]: 1.2
- fold induction at 60 µM [8]: 0.8
- fold change (FC) [9]: 1.8
- fold change (FC) [10]: 1.5
